Type in all cases: functional
One test relates to Penicillium griseofulvum. Description: Antimicrobial activity against Penicillium griseofulvum DSM 847 after 24 hrs. The following applies: DSM 847, 24 h. An outline of the steps:
(§1)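 Serial dilution in microtiter wells with YMG medium. Compounds in MeOH were dispensed and dried in vacuo. Spores were rinsed from well-grown 9-day-old YMG agar cultures with […], then adjusted to 10⁵ per mL. Concentrations ranged from 100 to 0.1 µg mL^-1 (eight levels). Incubation was 24 h. MIC was recorded.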

The next test deals with Trichoderma harzianum. Description: Antimicrobial activity against Trichoderma harzianum ATCC 64870 after 24 hrs. The following applies: ATCC 64870, 24 h. An outline of the steps:
as §1

The test system of another test is Yarrowia lipolytica. Description: Antimicrobial activity against Yarrowia lipolytica HT20after 24 hrs. An outline of the steps: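 Yeast tested by serial dilution in YMG medium. Compound films were left in wells after MeOH evaporation in vacuo. Inoculum came from an overnight YMG culture, adjusted to 10⁵ cells per mL. After 24 h incubation, the minimal inhibitory concentration was determined.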

In another test the test system is Bacillus subtilis. Description: Antimicrobial activity against Bacillus subtilis ATCC 6633 after 18 hrs. The following applies: ATCC 6633, 18 h. An outline of the steps: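 Serial broth dilution in microtiter wells. Compounds in MeOH were dispensed and the solvent evaporated in vacuo. Inoculum came from an overnight nutrient broth culture, adjusted to 10⁵ cells per mL, in NB medium. Incubation was 18 h. MIC was read as the minimal inhibitory concentration.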

The next test has as its system Mucor hiemalis. Description: Antimicrobial activity against Mucor hiemalis DSM 63298 after 24 hrs. The following applies: DSM 63298, 24 h. An outline of the steps: as §1
Another test has as its system Stachybotrys chartarum. Description: Antimicrobial activity against Stachybotrys chartarum DSM 2144 after 24 hrs. The following applies: DSM 2144, 24 h. An outline of the steps: as §1

Among the data in ChEMBL document CHEMBL1158042, “Carneic acids A and B, chemotaxonomically significant antimicrobial agents from the xylariaceous ascomycete Hypoxylon carneum” (2006) are MIC values, retold here.

In general, MIC refers to the smallest concentration in the dilution series that meets the test's criterion for growth inhibition. Low readings indicate a more susceptible organism, high ones a less susceptible organism.

Values after ≈ are worked out from the molar mass of the structure shown. Starred links: 1 amine or outer side, 2 acyl side, 3 side chain; linkers in the order of their positions; H or OH if unused. Positions of bridges follow the written chain, without caps; N, C: chain ends. Non-standard residues stand in square brackets, D forms with d. Residues, ends and D or L forms follow the SMILES beside them. Chains are numbered I, II in the order given. Actinocin(1to9) = Cc1c2oc3c(C)ccc(C(=O)[*:2])c3nc-2c(C(=O)[*:1])c(N)c1=O; NMeV = CN[C@H](C(=O)O)C(C)C; Sar = CNCC(=O)O

`Oc1cccc2c(-c3ccc(O)c4c(O)cccc34)ccc(O)c12`: the MIC in the test on Penicillium griseofulvum was > 100 µg/mL; against Trichoderma harzianum it was > 100 µg/mL; in the test with Yarrowia lipolytica, > 100 µg/mL; in the test with Bacillus subtilis, 100 µg/mL (≈ 314 µM); with Mucor hiemalis it was 100 µg/mL (≈ 314 µM); against Stachybotrys chartarum it was > 100 µg/mL.

`C/C=C(\C)[C@H]1C(C)=C[C@@H]2[C@@H]([C@H]1/C=C/C=C/C(=O)O)[C@H](C)CC[C@H]2O` [CARNEIC ACID A]: the minimal inhibitory concentration (MIC) in the test with Penicillium griseofulvum is 12 µg/mL (≈ 36.3 µM); in the test with Trichoderma harzianum, 50 µg/mL (≈ 151 µM); against Yarrowia lipolytica it was 25 µg/mL (≈ 75.7 µM); against Bacillus subtilis it was 50 µg/mL (≈ 151 µM); against Mucor hiemalis, 12.5 µg/mL (≈ 37.8 µM); in the test on Stachybotrys chartarum, 25 µg/mL (≈ 75.7 µM).

On to `CC1=C[C@@H]2[C@@H]([C@@H](/C=C/C=C/C(=O)O)[C@H]1/C(C)=C/CO)[C@H](C)CC[C@H]2O` [CARNEIC ACID B], for which the MIC is 25 µg/mL (≈ 72.2 µM) against Penicillium griseofulvum; 50 µg/mL (≈ 144 µM) against Trichoderma harzianum; 25 µg/mL (≈ 72.2 µM) in the test with Yarrowia lipolytica; 50 µg/mL (≈ 144 µM) against Bacillus subtilis; 12.5 µg/mL (≈ 36.1 µM) with Mucor hiemalis; 25 µg/mL (≈ 72.2 µM) against Stachybotrys chartarum.

For `Cc1c2oc3c(C)ccc(C(=O)N[C@@H]4C(=O)N[C@H](C(C)C)C(=O)N5CCC[C@H]5C(=O)N(C)CC(=O)N(C)[C@@H](C(C)C)C(=O)O[C@@H]4C)c3nc-2c(C(=O)N[C@@H]2C(=O)N[C@H](C(C)C)C(=O)N3CCC[C@H]3C(=O)N(C)CC(=O)N(C)[C@@H](C(C)C)C(=O)O[C@@H]2C)c(N)c1=O` [DACTINOMYCIN] (I: T[dV]P[Sar][NMeV] / II: T[dV]P[Sar][NMeV]; ester I:1-I:C, II:1-II:C; linker I:N-II:N via Actinocin(1to9)), the MIC in the test on Penicillium griseofulvum is 3.12 µg/mL (≈ 2.49 µM); with Trichoderma harzianum, 6.25 µg/mL (≈ 4.98 µM); against Yarrowia lipolytica, 6.25 µg/mL (≈ 4.98 µM); with Bacillus subtilis, > 100 µg/mL; in the test on Mucor hiemalis it was 3.12 µg/mL (≈ 2.49 µM); against Stachybotrys chartarum, 3.12 µg/mL (≈ 2.49 µM).

In the case of `CC1(C)S[C@@H]2[C@H](NC(=O)Cc3ccccc3)C(=O)N2[C@H]1C(=O)O` [PENICILLIN G], the MIC against Penicillium griseofulvum was > 100 µg/mL; against Trichoderma harzianum it was > 100 µg/mL; against Yarrowia lipolytica, > 100 µg/mL; in the test with Bacillus subtilis, 3.12 µg/mL (≈ 9.33 µM); with Mucor hiemalis it was > 100 µg/mL; against Stachybotrys chartarum, > 100 µg/mL.

With `CC(=O)OC/C=C/C1=CC2=C(CO1)C(=O)[C@](C)(O)[C@H](OC(=O)c1c(C)cc(O)cc1O)C2` [RUBIGINOSIN A], the MIC with Penicillium griseofulvum was > 100 µg/mL; against Trichoderma harzianum, > 100 µg/mL; in the test with Yarrowia lipolytica it was 100 µg/mL (≈ 225 µM); against Bacillus subtilis, 50 µg/mL (≈ 113 µM); with Mucor hiemalis, 25 µg/mL (≈ 56.3 µM); against Stachybotrys chartarum it was 100 µg/mL (≈ 225 µM).
